Reference: ChEMBL document CHEMBL4513216, “Probing the Open Global Health Chemical Diversity Library for Multistage-Active Starting Points for Next-Generation Antimalarials” (ACS Infect Dis, 2020)

Test: Toxicity liver stage against HepG2, at 10uM
Format: cell-based
Set-up: test concentration 10 uM, cell line HepG2-A16-CD81EGFP
Conditions: human, HepG2-A16-CD81EGFP cells; read-out: INHIBITION
In short: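 Uninfected HepG2-A16-CD81EGFP cells, 3 × 10^3 per well, 1536-well, plated on prespotted compound at 10 μM final, parasite-free screening media added to match infected plates; puromycin 10 μM positive, DMSO 0.5% negative; run in parallel with 48 h PbLuc assay at 37 °C, 5% CO2; viability by CellTiter-Glo luminescence, normalized to controls.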

SMILES | cytotoxicity at 10 µM
O=C(Nc1ccc(Cl)cc1C(=O)NCCN1CCOCC1)c1ccco1 | -4.62%
CC[C@H]1CN2CC[C@H]1C[C@@H]2CNC(=O)Nc1ccccc1 | -0.989%
CCOC(=O)[C@@H]1[C@@H](c2ccccc2)CN2CCN(C(=O)N(C)C)C[C@H]12 | 14.8%
CC(O)CN1CC(C)(C)CN(C(=O)CCc2ccccc2)CC1=O (stereo not drawn) | -0.321%
CC(C)COC(=O)N1CC(=O)N(Cc2ccc(Cl)cc2)CC(O)C1 (stereo not drawn) | -0.947%
COc1ccc2nnc(CCCC(=O)NCCc3ccncc3)n2n1 | -10%
CCOC(=O)c1sc(NC(=O)CN2C(=O)CCC2=O)c(C#N)c1C | -6.93%
O=S(=O)(NCC1(O)CCCC1)c1ccccc1Br | -3.87%
N#Cc1ccc(C(=O)N2CCC(Oc3ccc(C#N)cn3)CC2)cc1 | 7.92%
CC(=O)N1CCC2(CC1)CN(C(=O)c1ccc3c(c1)OCO3)C2 | 6.71%
CN(C)C(=O)CN1CCC2(CCN(S(=O)(=O)C3CC3)CC2)C1=O | 6.32%
Cc1noc(C2CCC3(CCN(C(=O)C4CCOCC4)CC3)O2)n1 (stereo not drawn) | 7.16%
O=C(CCn1ccc2ccc(F)cc21)/N=c1\[nH]nc(C2CCCO2)s1 (stereo not drawn) | -0.0308%
Cc1c(C)n(-c2ccccn2)c2nc3c(c(N)c12)CCCCC3 | 6.1%
Cc1c(Br)cnn1CCC(=O)N(C)Cc1c(Cl)cnn1C | -13.7%
Cc1cnc(-c2nc(C3CCN(Cc4ccccc4Cl)CC3)no2)cn1 | -5.85%
Cc1csc2c(C3CCN(C(=O)Cn4cncn4)CC3)nc(C)n12 | 6.28%
COc1ccc(C2CNCCN2C(=O)c2nccc3ccccc23)cc1 (stereo not drawn) | 4.1%
CNC(=O)C1(c2cnccn2)CCCN1C(=O)c1cccnc1OC (stereo not drawn) | -8.55%
COCC(=O)N1CCN(c2cc(C)nc(C3CCCN3C(C)=O)c2)CC1 (stereo not drawn) | 1.86%
O=C(COc1cccc(F)c1)N1C[C@@H](O)[C@H](N2CCOCC2)C1 | 6.02%
COc1cc2nc3n(c(=O)c2cc1OC)CCN(C(=O)C(C)(C)C)CC3 | -13.5%

SMILES | cytotoxicity at 10 µM
OC1CCN(Cc2c(-c3ccco3)[nH]c3ncccc23)CC1 | -1.58%
CCc1cc(C(=O)N2CCc3nc4c(C)csc4c(=O)n3CC2)on1 | -14.9%
CN(c1ccncn1)C1CC2(CCN(C(=O)c3cncs3)C2)C1 (stereo not drawn) | -8.13%
CC(=O)N1CCCN(Cc2ccon2)c2ccccc21 | 0.616%
CCN(CC)S(=O)(=O)NC(C)C(=O)N(C)C (stereo not drawn) | 9.55%
O=C(c1ccc2[nH]cnc2c1)N1CCC(COc2ccccn2)CC1 | -2.91%
CC(C)(C(=O)NCCCc1nc2ccccc2[nH]1)n1cc(Cl)cn1 | 4.05%
COCCOc1ccc(S(=O)(=O)Nc2cccnc2O)cc1C | 4.68%
Cc1cnn(C2CCCN(C(=O)c3cc(-c4ccccc4C)n[nH]3)C2)c1 (stereo not drawn) | -9.66%
O=C(NCc1ccc(N2CCSCC2)cc1)NCc1cc[nH]n1 | -0.645%
CCSc1cc(C(=O)N(Cc2cnn(C)c2)C(C)C)ccn1 | 4.64%
O=C(NC1CCCN(Cc2c(F)cccc2F)C1)c1cc[nH]n1 (stereo not drawn) | 5.72%
CN(CC(=O)NS(=O)(=O)c1cccs1)Cc1ccccc1 | -9.71%
CC(C)Cc1noc(CN(C)C2CCS(=O)(=O)C2)n1 (stereo not drawn) | 5.7%
CN(C)c1cc2c(nn1)CCN(C(=O)c1cc3c(s1)CCOC3)C2 | 2.35%
O=C(c1cnc(NCC2CCCO2)c(Cl)c1)N1CCCCC1 (stereo not drawn) | 0.139%
O=C1CSCN1CC(=O)N1CCCC1c1nc2ccccc2s1 (stereo not drawn) | -12.7%
COc1ccc(C(CC(=O)O)NC(=O)c2cc(C)on2)cc1 (stereo not drawn) | 5.12%
COc1cccc(S(=O)(=O)CCN2CCCC2c2ccc[nH]2)c1 (stereo not drawn) | -3.89%
O=C(c1ccccc1F)N1CCN(CCCn2cncn2)CC1 | 2.99%
CCNc1c(C#N)c(=O)n(C)c(=O)n1C | 0.504%
CC1CN(c2ncnc3ccccc23)CCO1 (stereo not drawn) | 23.6%

SMILES | cytotoxicity at 10 µM
Cc1cc(CC(=O)NCC(O)c2ccc(OC(F)F)cc2)n[nH]1 (stereo not drawn) | -0.988%
CC(C)(C)OC(=O)Cn1nc(C2CC2)cc(C(F)(F)F)c1=O | -8.96%
CCOc1ccccc1NC(=O)CN(C)Cc1ccccc1Cl | -6.93%
CC1CCN(C(CNC(=O)Cn2cccn2)c2cccs2)CC1 (stereo not drawn) | -16%
Cc1nc(CN2CCC(CNC(=O)NCCC3CCC3)CC2)oc1C | -0.5%
Cc1ccc(C)c(NC(=O)c2cc(S(=O)(=O)N3CCSCC3)c[nH]2)c1 | -0.185%
CCSc1ccc(C(=O)NCCc2nnc(-c3ccco3)[nH]2)cn1 | 10.7%
COCCCN(CCOC)C(=O)Nc1ccccc1-n1cccn1 | 1.51%
CCn1cc(NC(=O)NC(CO)Cc2c[nH]c3ccccc23)cn1 (stereo not drawn) | -7.03%
Cn1cnc2c1CCN(CCOc1ccc3c(c1)CCC(=O)N3)C2 | -4.48%
Cc1cncc(C(=O)N2CCCCC2c2nc[nH]n2)c1 (stereo not drawn) | -0.229%
Cn1c(CCNc2nccnc2C#N)nc2cc(Cl)ccc21 | -6%
COCC(C)(CCO)NC(=O)Nc1cccc(Br)c1C (stereo not drawn) | 10.5%
COC1CCCN(C(=O)NCC(C)(C)SC)C1 (stereo not drawn) | 10.5%
CCn1cc(CN(C)S(=O)(=O)N2CCCC2c2ccco2)cn1 (stereo not drawn) | 9.14%
Cc1cccc(N2N=C(C(=O)NC(C)Cc3ccco3)CCC2=O)c1 (stereo not drawn) | -9.6%
CC(C)c1nc(CNC(C(=O)N2CCOCC2)C(C)C)no1 (stereo not drawn) | 6.43%
NC(=O)[C@@H]1Cc2ccccc2CN1S(=O)(=O)N1CCCCCC1 | 15.6%
CC(NC(=O)Cc1ccccc1F)(C(N)=O)c1cccc(Cl)c1 (stereo not drawn) | 17.6%
Cc1cc(NC(=O)NCC2(O)CCCC2)ccn1 | -6.36%
Cc1nnnn1-c1cc(NCc2cc(C#N)ccc2F)ccc1F | 0.685%
Cc1ccc(S(=O)(=O)N2CCN(Cc3ccncc3)CC2)c(Cl)c1 | -0.147%

SMILES | cytotoxicity at 10 µM
COc1cccc(C(=O)N2CCN(CC(O)c3ccccc3)CC2)c1 (stereo not drawn) | -46.7%
Cc1cc(C)n(C2CCCN(C(=O)Cn3ccc(=O)n(C)c3=O)C2)n1 (stereo not drawn) | 0.437%
COc1ccccc1CC(=O)NC(CC(=O)O)c1ccc(F)cc1 (stereo not drawn) | -4.24%
CCN1C[C@@H]2CN(C(=O)c3cccn3C)C[C@@H]2C1=O | -96.1%
Cn1cc(C[C@H]2[C@H](N3CCOCC3)CCN2C(=O)c2ccoc2)cn1 | -81.5%
CS(=O)(=O)N[C@@H]1CCO[C@]2(CCN(C(=O)c3cnccn3)C2)C1 | 1.98%
COCC(=O)N1CCCN(Cc2cc(O)c3ccccc3n2)CC1 | 4.02%
Cc1nn(C)c2nc(N3CCNC(=O)C3Cc3ccccc3)sc12 (stereo not drawn) | -2.32%
CCC(=O)N1CCN(S(=O)(=O)c2cccc(F)c2)[C@H]2CS(=O)(=O)C[C@H]21 | -52%
Cc1ccc(OC[C@@H]2CNC[C@H](C(=O)NCC3CCCO3)C2)cn1 (stereo partly drawn) | -8.14%
COCCN(C)C[C@@H]1CN(c2nc(C)cc(C)n2)C[C@@H]1CO | -10.3%
Cc1cc(NC(C)c2nncn2C2CCCC2)n2nc(C)c(C)c2n1 (stereo not drawn) | 13.7%
Cc1nc(C(=O)N2CCCCC2c2ccc(CN(C)C)cc2)c(C)o1 (stereo not drawn) | -2.32%
CC(C)(C)CCN1CCC(c2nnc(Cn3cccn3)n2C2CC2)CC1 | 8.19%
OC(CNc1ccncn1)CN1CCCCCC1 (stereo not drawn) | -0.271%
CN(Cc1noc2c1CCCC2)C(=O)C1Cc2ccccc2CN1C (stereo not drawn) | 4.74%
O=C(CC1=CSC2=NCCCN12)N1CCCCC1c1cccc(F)c1 (stereo not drawn) | -160%
CC1(C)CN(Cc2c[nH]c(CC3CCCC3)n2)CC[C@]1(C)O | 2.74%
O=c1[nH]c(-c2ccncc2)nc2c1CCN(S(=O)(=O)N1CCCC1)C2 | 6.04%
CCc1nc(CCn2ccc3nc(OC)c(C#N)cc3c2=O)no1 | 3.57%
NC1CCCN(C(=O)c2csc(-c3ccc(C(F)(F)F)cc3)n2)CC1 (stereo not drawn) | -15.1%
Cc1nc(N)nc(C)c1Cc1nc(C2CC2)n[nH]1 | -9.44%

SMILES | cytotoxicity at 10 µM
CCC(NC(=O)c1nn(C)cc1C(=O)O)c1ccc(C)cc1C (stereo not drawn) | -8.66%
CCCn1cc2c(C(F)F)cc(SCC(=O)O)nc2n1 | -10.9%
COc1ccc(-c2nonc2N)cc1 | -7.97%
Cc1csc(N2CCN(CC(=O)N3CCCC3)CC2C)n1 (stereo not drawn) | -0.456%
COc1ccc(NC(=O)N2CCCCCC2c2ccncc2)cn1 (stereo not drawn) | 5.55%
Cc1nn(C)c(Cl)c1C1CCCN1C(=O)c1ccc2c(c1)OCO2 (stereo not drawn) | -2.9%
CC(C)(C)SCCCC(=O)N1CCC(Nc2cccnn2)CC1 | -8.26%
CN1CCCc2cc(-c3cncn3CCNC3CCS(=O)(=O)C3)ccc21 (stereo not drawn) | -2.42%
Cc1ccc(C(CCNCCCN(C)C)C2CCOC(C)(C)C2)cc1 (stereo not drawn) | -3.32%
CC(C)CN1C(=O)C2(CCN(Cc3ccsc3)C2)c2ccccc21 (stereo not drawn) | 15.7%
CC(C)Nc1ncnc2c1CCN(C(=O)c1ccccc1F)CC2 | -86.7%
CN(C)Cc1cc(=O)n2c(n1)CN(C(=O)c1ccc[nH]1)CCC2 | -123%
CO[C@@H]1CCN(Cc2nccn2C)[C@H]1Cc1cccnc1 | -71.5%
Cn1cc(CN2CCCC3(COCCN(c4cccnc4)C3)C2)cn1 (stereo not drawn) | -75.6%
O=C(NCC1CC1)[C@@H]1CC[C@@H]2[C@@H](CCN2Cc2ccc(F)c(F)c2)O1 | 8.33%
CCN1C[C@H]2[C@@H](C1)N(S(=O)(=O)c1ccccc1F)CC[C@H]2OC | -74.1%
Cc1ccc2c(n1)N(Cc1cccnc1)CCN(C(=O)C1CCC1)C2 | 13.7%
Cn1ccc(C(=O)N2C[C@@H]3CCN(c4cccnc4)C[C@@H]3C2)n1 | -106%
Cc1ccc(N2CCN(C(=O)CN3C[C@H]4CC[C@@H]3C4)CC2=O)cc1 | -1.41%
Cc1ccc(OCc2occc2C(=O)N2C[C@@H]3C(CN(C)C)[C@@H]3C2)cc1 (stereo partly drawn) | -1%
